# pIC50: −log10 of the molar value.
# Biological target: Xanthine dehydrogenase/oxidase (Homo sapiens, UniProt P47989)
# Test: Inhibition of xanthine oxidase assessed as decrease in uric acid production by spectrophotometry
# Procedure, shortened: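 Flavonoid at various concentrations with 50 µM xanthine, 0.2 mM hydroxylamine and 0.1 mM EDTA. Stopped with HCl, then uric acid read as absorbance at 290 nm against an enzyme-free blank. IC50 by linear regression.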
# Chain of Xanthine dehydrogenase/oxidase (P47989 whole entry): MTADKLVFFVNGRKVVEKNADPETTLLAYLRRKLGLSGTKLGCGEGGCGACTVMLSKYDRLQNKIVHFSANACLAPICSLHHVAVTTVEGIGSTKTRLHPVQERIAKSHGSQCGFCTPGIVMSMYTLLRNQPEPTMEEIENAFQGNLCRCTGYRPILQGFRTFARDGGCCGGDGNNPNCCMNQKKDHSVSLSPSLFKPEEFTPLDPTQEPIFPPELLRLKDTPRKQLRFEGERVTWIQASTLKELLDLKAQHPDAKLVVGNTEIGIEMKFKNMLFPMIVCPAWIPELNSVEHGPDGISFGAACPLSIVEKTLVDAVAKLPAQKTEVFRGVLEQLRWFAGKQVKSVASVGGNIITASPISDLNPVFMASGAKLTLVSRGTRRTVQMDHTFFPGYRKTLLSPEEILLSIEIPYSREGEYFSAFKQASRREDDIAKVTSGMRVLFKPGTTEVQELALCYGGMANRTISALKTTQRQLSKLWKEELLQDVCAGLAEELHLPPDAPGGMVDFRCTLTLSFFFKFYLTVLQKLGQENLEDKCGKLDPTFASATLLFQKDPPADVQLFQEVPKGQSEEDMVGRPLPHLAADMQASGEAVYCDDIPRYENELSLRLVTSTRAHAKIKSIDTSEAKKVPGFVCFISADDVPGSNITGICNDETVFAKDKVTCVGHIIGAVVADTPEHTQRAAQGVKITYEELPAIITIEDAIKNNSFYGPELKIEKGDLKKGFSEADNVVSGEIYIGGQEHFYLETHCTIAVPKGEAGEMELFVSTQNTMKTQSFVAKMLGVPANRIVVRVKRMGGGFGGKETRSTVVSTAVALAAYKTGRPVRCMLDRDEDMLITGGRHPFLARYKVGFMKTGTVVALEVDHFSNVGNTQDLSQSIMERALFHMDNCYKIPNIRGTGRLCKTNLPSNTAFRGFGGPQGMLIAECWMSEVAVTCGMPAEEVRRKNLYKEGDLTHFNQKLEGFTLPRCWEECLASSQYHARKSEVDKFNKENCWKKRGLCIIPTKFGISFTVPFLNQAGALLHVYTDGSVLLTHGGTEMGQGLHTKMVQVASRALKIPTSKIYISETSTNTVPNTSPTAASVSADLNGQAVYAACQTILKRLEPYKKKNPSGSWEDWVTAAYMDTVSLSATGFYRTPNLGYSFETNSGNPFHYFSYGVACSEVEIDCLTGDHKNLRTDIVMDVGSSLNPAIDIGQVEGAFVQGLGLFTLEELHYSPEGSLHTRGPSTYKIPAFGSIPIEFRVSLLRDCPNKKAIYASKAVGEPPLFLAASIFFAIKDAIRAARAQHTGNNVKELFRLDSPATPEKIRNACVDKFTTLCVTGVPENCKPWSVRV
row,pIC50,SMILES
1,< 4.00,C[C@@H]1O[C@@H](Oc2c(-c3ccc(O)c(O)c3)oc3cc(O)cc(=O)c-3c2O)[C@H](O)[C@H](O)[C@H]1O
2,< 4.00,O=C(C=Cc1ccc(O)cc1)OC[C@H]1O[C@@H](Oc2c(-c3ccc(O)cc3)oc3cc(O)cc(=O)c-3c2O)[C@H](O)[C@@H](O)[C@@H]1O [kaempferol-3-beta-D-(6-O-trans-p-coumaroyl)glucopyranoside]
